High-throughput results (PubChem)
WT yeast gro inh – growth inhibition of WT strain, primary screen, mitochondrial fusion inhibitor project, WT and mutant strains, chemical genetic; hit rate 2.1% among 190,000; inhibition, % at 10 µM; mitochondrial fusion phenotypic screen; in the data active = inhibition above about 58%; tested in S. cerevisiae
Autophagy HCS – autophagy modulators in MEF cells, primary screen, imaging, high-content, MEF GFP-LC3 | MEF GFP-LC3 puncta imaging; test concentration mostly 10 µM | calls only at 10 µM (by protocol) | hit rate 0.98% among 190,000 | AID 463193, 2010;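 active = percentage of spot-positive cells more than 3 SD above its plate mean, without a fluorescence outlier flag or 80% toxicity; inconclusive = no clear call, values can overlap the other calls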;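 note: spot-positive cell cutoff set from DMSO-treated cells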
Rad51 HR inh – human RAD51 strand exchange inhibitors, primary screen, biochemical, fluorescence | hRad51 DNA strand exchange, fluorescence dequenching | hit rate 0.085% among 200,000 | inhibition, % at 10 µM | DNA repair protein RAD51 homolog 1 (Homo sapiens), Q06609;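 active = inhibition above 40% at the single screening dose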;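 note: 0% = DMSO control wells and 100% = blanks with heterologous ssDNA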
Target sequence (Q06609 whole entry, looked up): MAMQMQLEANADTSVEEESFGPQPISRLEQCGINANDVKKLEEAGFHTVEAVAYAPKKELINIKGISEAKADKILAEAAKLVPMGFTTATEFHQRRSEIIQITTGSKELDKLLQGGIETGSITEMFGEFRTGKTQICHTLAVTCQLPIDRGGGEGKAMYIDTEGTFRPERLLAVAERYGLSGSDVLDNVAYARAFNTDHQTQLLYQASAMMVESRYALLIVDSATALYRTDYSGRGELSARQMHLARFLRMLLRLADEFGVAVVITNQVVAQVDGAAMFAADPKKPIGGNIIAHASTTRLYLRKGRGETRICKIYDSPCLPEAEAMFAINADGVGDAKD
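material = hRad51 filaments on single-stranded DNA | timing = filaments 15 min 37 °C, then compound 30 min | signal = FRET fluorescence dequenching, excitation 485 nm, emission 520 nm | benchmarks = control wells and blank wells on each plate | evaluation = percent inhibition relative to plate controls and blanks | compound = 10 µM final, single point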
Cl transport mod – KCC2 cotransporter modulators, thallium flux, primary screen, cell-based, HEK293 KCC2, FluoZin-2 fluorescence, MLSMR; hit rate 2.2% among 190,000; KCC2 cells, thallium flux FluoZin-2 fluorescence; B-score of Tl+ flux slope (higher = more flux/activation; lower = inhibition) at 10 µM; Solute carrier family 12 member 5 (Homo sapiens), Q9H2X9;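 active = thallium flux slope and its plate-corrected score both differing from the plate sample mean at a set confidence after two filtering rounds, in either direction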;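 note: slope of fluorescence scaled to starting intensity during 10 to 20 s after thallium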
SKKanGAS inh – S. pyogenes SKKanGAS growth inhibitors in kanamycin, primary screen, streptokinase expression inhibitor project, SKKanGAS strain, BacTiter-Glo luminescence | hit rate 1.3% among 300,000 | 6 h | inhibition, % at 7.5 µM | AID 1662, 2009;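 active = mean replicate score, as percent of positive control median, at least 50; inconclusive = mean below 50 but one replicate at or above 50; inactive = mean and every replicate below 50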;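 note: strain carries kanamycin resistance gene driven by streptokinase promoter and grows in 40 µg/ml kanamycin; loss of luminescence reflects streptokinase promoter inhibition or plain growth inhibition; 0% = median of DMSO wells and 100% = positive control at its reference dose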
Insulin prom up – insulin promoter activators in MIN6 cells, imaging, high-content screening, mouse beta cells | MIN6 insulin promoter-GFP reporter; active compounds read high | z-score at 5 µM | hit rate 0.3% among 190,000 | AID 1625, 2009;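 active = z-score above 3 at 5 µM with at least 500 cells counted in the well; inconclusive = wells under 500 cells, flagged as cytotoxic or low count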
KCC2 secondary – KCC2 modulators in sodium-free buffer, confirmation, cell-based, HEK293 KCC2, thallium flux, secondary assay; FluoZin2 fluorescence; active compounds read high; hit rate 15% among 3,700; normalised thallium flux (F/F0 slope) at 10 µM; shares compounds with Cl transport mod; AID 1713, 2009;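 active = thallium flux slope above the same plate's solvent-only control mean plus 3 SD; inconclusive = the two replicate wells disagree; inactive = no significant difference from solvent-only control wells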
KCC2 bumet counter – thallium flux persisting under bumetanide in KCC2 cells, confirmation, counter-screen for KCC2 modulator project, cell-based, HEK293 KCC2, FluoZin2, secondary assay 3; normalized thallium flux at 10 µM; HEK293-KCC2 + bumetanide/ouabain; active compounds read high; AID 1714, 2009; hit rate 49% among 3,700; shares compounds with Cl transport mod;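 active = thallium entry rate above the same plate's blocked-transporter control wells by more than 3 SD; inconclusive = the two repeat wells disagree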;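 note: raw slope of fluorescence over initial fluorescence between 10 and 20 s after thallium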
KCC2 secondary2 – KCC2 modulators without ouabain present, confirmation, cell-based, HEK293 KCC2, thallium flux, FluoZin2, secondary assay 2 | shares compounds with Cl transport mod | thallium flux FluoZin2 fluorescence; actives lie on both sides; F/F0 rise rate, 10–20 s post-thallium | normalized thallium flux at 10 µM | hit rate 23% among 3,700 | AID 1715, 2009;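 active = thallium flux slope more than 3 SD above or below the plate's solvent-only control mean, mostly below; inconclusive = the two repeat wells disagreed; inactive = no significant shift from solvent-only controls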;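 note: raw slope with 0.1% DMSO as baseline and bumetanide as block control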
HEK293 Tl flux – thallium flux modulation in parental HEK cells, confirmation, counter-screen for KCC2 modulator project, cell-based, counterscreen 1. hit rate 46% among 3,700. HEK293 parental cells, thallium flux FluoZin2, ouabain; baseline-ratio fluorescence slope, 10–20 s after thallium. thallium flux rate (normalised fluorescence) at 10 µM. AID 1716, 2009. shares compounds with Cl transport mod;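 active = thallium flux rate significantly above the same plate's solvent-only control wells, beyond their mean plus 3 SD; inconclusive = the two replicate wells gave conflicting results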
KCC2 retest ouab – KCC2 inhibitors and activators, ouabain retest, confirmation, HEK-KCC2 cells. shares compounds with Cl transport mod. HEK293-KCC2, thallium flux FluoZin2 fluorescence; bidirectional: low = inhibitor, high = activator. raw Tl+ flux slope (below DMSO = inhibition, above = activation) at 10 µM. hit rate 48% among 3,700;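 active = thallium flux slope beyond 3 SD from same-plate DMSO control mean in most replicates, usually higher, sometimes lower; inconclusive = repeat tests gave conflicting results; inactive = no significant difference from controls in most replicates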;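 note: slope of initial-normalized fluorescence between seconds 10 and 20 after thallium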
HEK counter2 – native HEK Tl+ uptake effects, second counter-screen – HEK cells, counterscreen 2, counter-screen for KCC2 modulator project, confirmation; thallium flux slope at 10 µM; shares compounds with Cl transport mod; hit rate 33% among 3,700; AID 1718, 2009; HEK293 parental, thallium flux FluoZin-2 fluorescence slope;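 active = thallium flux slope above the same plate's solvent-control mean plus 3 SD in both duplicate wells; inconclusive = duplicate wells that disagreed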;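 note: run without ouabain in cells lacking the KCC2 cotransporter; slope of fluorescence scaled to its starting value between 10 and 20 s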
Numbers without * were called inactive; i = inactive; ? = inconclusive; nt = no result given. Sampled rows, rich in hits. Any-hit rate of the full collection: about 4.2%.

SMILES	WT yeast gro inh	Autophagy HCS	Rad51 HR inh	Cl transport mod	SKKanGAS inh	Insulin prom up	KCC2 secondary	KCC2 bumet counter	KCC2 secondary2	HEK293 Tl flux	KCC2 retest ouab	HEK counter2
Cc1cc(OCCN2CCOCC2)ccc1C(C)C	nt	nt	nt	nt	-3	nt	nt	nt	nt	nt	nt	nt
OCc1cn(-c2ccccc2)nc1-c1ccc(-c2nn(-c3ccccc3)cc2CO)cc1	-9	i	nt	nt	10	0.45	nt	nt	nt	nt	nt	nt
N#CCOc1coc(CN2CCN(c3ccccc3)CC2)cc1=O	nt	nt	nt	nt	6	nt	nt	nt	nt	nt	nt	nt
CC(CCc1ccccc1)NCC(O)COc1ccccc1 (centres undefined)	-10	i	6	0.93	-2	2	nt	nt	nt	nt	nt	nt
CCOC(=O)c1c(N/N=C/c2ccncc2)n[nH]c1C	-7	i	nt	18*	-16	-0.12	0.016	0.0042	0.03	?	0.016	0.0092
CCOC(=O)C1=NN(C(=O)c2ccc(OC)cc2)C(O)(c2ccc(Cl)cc2)C1 (centres undefined)	20	i	-67	66*	53*	-0.62	?	0.093*	0.077*	0.095*	0.087*	0.064*
CN(C(=O)c1cccc(C#N)c1)c1nnc(-c2cnccn2)s1	8	i	-2	nt	-6	0.07	0.011	0.0064	0.031	0.0075	0.023	?
CCOC(=O)N1CCN(Cc2nc(N)nc(Nc3ccc(Oc4ccccc4)cc3)n2)CC1	15	i	36	-4.1*	nt	-2	0.0065	0.0038	0.028	0.0073	0.017	0.0096
Cc1cccc(CC(=O)NCCN2CCOCC2)c1	nt	nt	nt	nt	-9	nt	nt	nt	nt	nt	nt	nt
CC(OC(=O)/C=C/c1ccccc1)C(=O)N1CCc2ccccc21 (centres undefined)	nt	nt	nt	nt	-13	nt	nt	nt	nt	nt	nt	nt
CCn1ccc2cc(OC)ccc2c1=S	1	i	5	-0.043	-13	0.98	nt	nt	nt	nt	nt	nt
COc1ccccc1NC(=S)N=Nc1c(O)[nH]c2ccc(Br)cc12	nt	nt	-10	9.1*	93*	-1.2	0.0071	0.01*	0.037	0.014*	?	0.017*
COC(=O)N/N=C/c1cc(Br)ccc1O	9	i	nt	0.71	-5	0.3	nt	nt	nt	nt	nt	nt
CCOc1ccc(C(=O)Nc2sc3c(c2C(=O)OC)CC(C)(C)NC3(C)C)cc1	26	i	nt	-0.15	-1	-0.25	nt	nt	nt	nt	nt	nt
O=c1[nH]ncn1-c1ccc(Br)cc1	5	i	nt	0.024	-11	0.52	nt	nt	nt	nt	nt	nt
CN=c1scc(-c2ccc(F)cc2)n1/N=C/c1ccc(O)c(O)c1	-14	i	6	-4.2*	nt	-0.41	0.0048	0.0051	0.023*	0.0069	0.015*	?
CS(=O)(=O)N1CCN(c2ccnc3cc(Cl)ccc23)CC1	9	i	6	-0.085	-13	-1.3	nt	nt	nt	nt	nt	nt
C/C(=N\Nc1ccc(C(=O)O)cc1)c1ccc(S(=O)(=O)NCc2ccco2)cc1	nt	nt	-2	4.5*	14	-0.19	0.0087	0.0068	0.032	0.0072	0.021	0.01*
O=C(N/N=C\c1cn(-c2ccccc2)nc1-c1ccccc1)c1ccc(Br)o1	0	i	nt	3.9*	37	3.2*	0.0095	0.012*	0.035	0.013*	0.022	?
Cc1cccc(-n2c(O)c(/C=N/NC(=O)c3ccccc3Cl)c3ccccc3c2=O)n1	-1	i	0	-0.23	10	-0.32	nt	nt	nt	nt	nt	nt
CCOC(=O)C1CCCN(C(=O)COc2ccc(S(=O)(=O)N(CC)c3ccccc3)cc2)C1 (centres undefined)	-4	i	-10	-0.91	-7	-0.84	nt	nt	nt	nt	nt	nt
O=[N+]([O-])c1cc(S(=O)(=O)C(F)(F)F)ccc1NCC1CCCO1 (centres undefined)	nt	nt	nt	nt	-2	nt	nt	nt	nt	nt	nt	nt
COc1ccc(-c2nc3n(n2)C(c2ccncc2)C(C(N)=O)=C(C)N3)cc1 (centres undefined)	13	i	nt	11*	4	0.37	0.0081	0.007	0.032	0.008	0.022	0.011
CCOc1cccc(C(=O)NC(=S)Nc2cccc(C)c2)c1	35	i	2	6.4*	-4	-0.04	0.0067	0.011*	0.034	0.012*	?	0.015*
CC(C)n1c(O)c(N=NC(=O)C2COc3ccccc3O2)c2ccccc21 (centres undefined)	52	i	-3	10*	-13	-0.29	0.0081	0.028*	0.033	0.03*	0.031*	0.026*
Oc1c(I)cc(I)c2cccnc12	17	i	2	78*	92*	nt	0.011	0.078*	0.037	0.044*	0.084*	0.013*
COc1ccccc1NC(=O)c1ccc(NC(=O)c2ccco2)cc1	nt	nt	nt	nt	-2	nt	nt	nt	nt	nt	nt	nt
C=CCn1c(SCC(=O)c2ccccc2)nnc1-c1ccc2c(c1)OCO2	4	i	nt	-2.3	nt	0.68	0.01	0.0068	0.033	0.0075	0.021	?
COCC(=O)N1CCC(Oc2ccc(C(=O)N3CCCCCC3)cc2)CC1	nt	nt	nt	nt	-3	nt	nt	nt	nt	nt	nt	nt
COc1ccc(-n2c(C)nc3sc4c(c3c2=O)CCC4)cc1	1	i	6	0.23	-1	0.28	nt	nt	nt	nt	nt	nt
